Structures are written as SMILES. The source made the active and inactive calls. The rule behind the calls is not given here.

Among the data in ChEMBL document CHEMBL4732081, “Development of prohibitin ligands against osteoporosis” (Eur J Med Chem, 2021) are inhibition and Activity values, retold here.

Data set [1] can be described thus: Inhibition of osteoclastogenesis in human bone marrow derived CD14+ pre-osteoclasts assessed as blocked of osteoclast differentiation in presence of M-CSF and RANKL at 1 uM measured after 11 days by TRAP staining method relative to control. To be noted: 264 h, time 11 day. In kind it is functional. A digest of the protocol: (§1)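 Human CD14+ cells came from donor PBMCs by Ficoll centrifugation (500g, 25 min) and CD14 microbead MACS selection. They were seeded at 45 x 10^4 cells/well in α-MEM, 10% FCS, 25 ng/ml hM-CSF. From day 3, medium with 25 ng/ml hM-CSF and 100 ng/ml hRANKL ± compound was changed twice weekly; about 11 days. TRAP-stained multinucleated cells were counted, as % vs RANKL positive control. Monocyte lots differed between series.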

Data set [2] is described as follows: Inhibition of osteoclastogenesis in human […] CD14+ pre-osteoclasts assessed as blocked of osteoclast differentiation in presence of M-CSF and RANKL at 10 uM measured after 11 days by TRAP staining method relative to control. The class given is functional. The conditions noted are these: 264 h, time 11 day. An outline of the steps:
as §1

Data set [3] can be described thus: Inhibition of osteoclastogenesis in human bone marrow derived CD14+ pre-osteoclasts assessed as blocked of osteoclast differentiation in presence of M-CSF and RANKL at 5 uM measured after 11 days by TRAP staining method relative to control. To be noted: 264 h, time 11 day. In kind it is functional. A digest of the protocol:
as §1

The subject of data set [4] is Monocyte. The data set can be described thus: Effect on p38 expression in human M-CSF treated human bone marrow derived CD14+ monocytes at 10 uM preincubated for 4 hrs followed by IL-6 stimulation and measured after 15 mins by Western blot assay. The class given is functional, tissue-based. To be noted: time 4.25 hrs. An outline of the steps:
(§2)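 Human CD14+ monocytes were cultured 3 days with 25 ng/ml M-CSF. They were then treated with vehicle or 10 µM compound for 4 h without FBS and M-CSF, and stimulated with IL-6 (25 ng/mL) for 15 min. Equal-protein lysates were run on SDS-PAGE and transferred to PVDF. Blots were probed overnight at 4°C with primary antibodies, with fluorescent secondary detection.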

The target of data set [5] is MAP kinase p38 (Homo sapiens) (UniProt O15264+Q15759+Q16539+P53778). In words: Effect on p38 phosphorylation in human M-CSF treated human bone marrow derived CD14+ monocytes at 10 uM preincubated for 4 hrs followed by IL-6 stimulation and measured after 15 mins by Western blot assay. The conditions noted are these: Monocyte, time 4.25 hrs. An outline of the steps:
as §2

Data set [6] deals with Monocyte. In words: Effect on ERK expression in human M-CSF treated human bone marrow derived CD14+ monocytes at 10 uM preincubated for 4 hrs followed by IL-6 stimulation and measured after 15 mins by Western blot assay. In kind it is functional. To be noted: time 4.25 hrs. A digest of the protocol: as §2
Data set [7] has as its system Monocyte. The data set can be described thus: Effect on ERK phosphorylation in human M-CSF treated human bone marrow derived CD14+ monocytes at 10 uM preincubated for 4 hrs followed by IL-6 stimulation and measured after 15 mins by Western blot assay. The conditions noted are these: time 4.25 hrs. A digest of the protocol: as §2
Data set [8] has as its target Signal transducer and activator of transcription 3 (Homo sapiens) (UniProt P40763). The data set can be described thus: Inhibition of STAT3 phosphorylation at Ser-727 in human M-CSF treated human bone marrow derived CD14+ monocytes at 10 uM preincubated for 4 hrs followed by IL-6 stimulation and measured after 15 mins by Western blot assay. To be noted: Monocyte, time 4.25 hrs. An outline of the steps: as §2
(Immunoblotting shows a protein as a band on a membrane.)

The subject of data set [9] is Monocyte. The data set can be described thus: Inhibition of osteoclastogenesis in human bone marrow derived CD14+ monocytes assessed as decrease in RANKL-induced Cathepsin K mRNA expression at 1 to 10 uM measured after 4 days by qRT-PCR method. The class given is functional. To be noted: dose 1-10 µM, time 4.0 day. An outline of the steps: (§3)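 CD14+ cells were seeded and, from day 3, treated with 25 ng/ml hM-CSF and 100 ng/ml hRANKL ± compound for 4 days. Target mRNA was measured by qRT-PCR, normalized to GAPDH, with comparative Ct quantification. Each assay was performed in triplicate.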
A general note: In qPCR the cycle at which signal appears reflects the starting amount.

Data set [10] concerns Monocyte. In words: Inhibition of osteoclastogenesis in human bone marrow derived CD14+ monocytes assessed as decrease in RANKL-induced TRAP mRNA expression at 1 to 10 uM measured after 4 days by qRT-PCR method. The class given is functional. To be noted: dose 1-10 µM, time 4.0 day. An outline of the steps:
as §3

The subject of data set [11] is Monocyte. The data set can be described thus: Inhibition of osteoclastogenesis in human bone marrow derived CD14+ monocytes assessed as decrease in RANKL-induced NFATc1 mRNA expression at 1 to 10 uM measured after 4 days by qRT-PCR method. The class given is functional. The conditions noted are these: dose 1-10 µM, time 4.0 day. An outline of the steps:
as §3

A short description of data set [12]: Cytotoxicity against human bone marrow derived CD14+ pre-osteoclasts upto 10 uM. The conditions noted are these: osteoclast. In kind it is tissue-based.

Sequence of Signal transducer and activator of transcription 3 (Homo sapiens) (P40763 whole entry): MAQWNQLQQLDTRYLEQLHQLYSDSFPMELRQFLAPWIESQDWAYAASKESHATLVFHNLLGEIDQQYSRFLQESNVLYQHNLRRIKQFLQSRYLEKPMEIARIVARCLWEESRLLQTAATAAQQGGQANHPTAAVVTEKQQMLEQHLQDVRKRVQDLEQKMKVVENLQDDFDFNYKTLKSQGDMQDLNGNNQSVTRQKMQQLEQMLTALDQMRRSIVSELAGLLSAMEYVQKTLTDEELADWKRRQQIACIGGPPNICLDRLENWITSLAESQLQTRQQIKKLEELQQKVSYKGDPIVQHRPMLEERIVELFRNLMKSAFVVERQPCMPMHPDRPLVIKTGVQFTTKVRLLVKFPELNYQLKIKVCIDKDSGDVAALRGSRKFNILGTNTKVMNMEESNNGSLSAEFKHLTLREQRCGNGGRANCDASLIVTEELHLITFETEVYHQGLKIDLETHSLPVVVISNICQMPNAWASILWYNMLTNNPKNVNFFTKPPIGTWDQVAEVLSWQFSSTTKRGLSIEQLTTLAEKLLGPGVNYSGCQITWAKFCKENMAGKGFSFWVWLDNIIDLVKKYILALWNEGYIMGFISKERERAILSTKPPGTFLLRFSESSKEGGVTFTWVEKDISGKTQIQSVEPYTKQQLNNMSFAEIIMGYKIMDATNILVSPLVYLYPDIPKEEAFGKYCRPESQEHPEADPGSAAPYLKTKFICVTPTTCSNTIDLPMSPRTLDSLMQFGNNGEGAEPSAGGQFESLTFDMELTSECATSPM

On to `C[C@@H]1CCC[C@H](C)N1/C(CC1CCCCC1)=N/S(=O)(=O)C[C@@]12CCC(CC1=O)C2(C)C`, for which the inhibition at 1 µM in data set [1] was -1.5%. Also, the inhibition at 10 µM in data set [2] came out at 57.5%.
The like results for `CCCCC1CCCCN(C(C)C)/C1=N/S(=O)(=O)c1ccc(C)cc1` (centres undefined) were, in that order, 12.1% and 90.1%.
On to `Cc1ccc(S(=O)(=O)/N=C(\CC2CCCC2)N2[C@H](C)CCC[C@@H]2C)cc1`, for which, in data set [1], the inhibition at 1 µM was found to be 32.7%. Also, the inhibition at 10 µM in [2] was determined as 91.5%.
The like results for `C[C@@H]1CCC[C@H](C)N1/C(CC1CCCCC1)=N/S(=O)(=O)N(C)C` were, in that order, 11.8% and 68.4%.
The corresponding values for `C[C@@H]1CCC[C@H](C)N1/C(CC1CCCCC1)=N/S(=O)(=O)c1ccccc1` are 3.3% and 97.9%.
As for `Cc1ccc(S(=O)(=O)/N=C(\C2CCCCC2)N2[C@H](C)CCC[C@@H]2C)cc1`, the inhibition at 1 µM in data set [1] was found to be 22.8%. The inhibition at 10 µM in [2] turned out to be 24.1%.
As for `COc1ccc(S(=O)(=O)/N=C(\CC2CCCCC2)N2CCCCCC2)cc1`, in [1], the inhibition at 1 µM was -30%. Also, the inhibition at 10 µM in [2] worked out at 88%. The inhibition at 5 µM in data set [3] was 49%.
On to `CCCCC/C(=N\S(=O)(=O)c1ccc(C)cc1)N1[C@H](C)CCC[C@@H]1C`, for which, in data set [1], the inhibition at 1 µM turned out to be 20.9%. Further, the inhibition at 10 µM in [2] was found to be 99.8%.
The like results for `Cc1ccc(S(=O)(=O)/N=C2\CCCCCN2C(C)C)cc1` were, in that order, 27.1% and 39.3%.
On to `Cc1ccc(S(=O)(=O)/N=C(\CC2CCCCC2)N2[C@H](C)CCC[C@@H]2C)cc1`, for which the inhibition at 1 µM in data set [1] stood at 35%. Also, the inhibition at 10 µM in data set [2] came to 97.9%. For the same compound, in data set [3], the inhibition at 5 µM amounted to 72%. Moreover, the outcome (in the data set on Monocyte [4]; in data set [5]; with Monocyte [6]; in the data set with Monocyte [7]) was inactive. Moreover, the inhibition entry (in data set [8]; in the data set with Monocyte [9]; in the data set with Monocyte [10]; with Monocyte [11]) was “Active” throughout.
On to `C[C@@H]1CCC[C@H](C)N1/C(CC1CCCCC1)=N/S(=O)(=O)c1cccnc1`, for which the inhibition at 1 µM in data set [1] was -23.6%. Further, the inhibition at 10 µM in [2] worked out at 56.1%.
Turning to `COc1ccc(S(=O)(=O)/N=C(\CC2CCCCC2)N2[C@H](C)CCC[C@@H]2C)cc1`, the inhibition at 10 µM in data set [2] stood at 98%. Also, the inhibition at 5 µM in [3] is 62%.
With `CCCCC1CCCN(C(C)C)/C1=N/S(=O)(=O)c1ccc(C)cc1` (centres undefined), the inhibition at 1 µM in data set [1] is 31.9%. Further, in [2], the inhibition at 10 µM was 80.6%.
On to `COc1ccc(S(=O)(=O)/N=C(\CC2CCCCC2)N(C(C)C)C2CCSCC2)cc1`, for which the inhibition at 1 µM in data set [1] is -10%. In [2], the inhibition at 10 µM came out at 93%. Moreover, in [3], the inhibition at 5 µM amounted to 53%.
Turning to `COc1ccc(S(=O)(=O)/N=C(\CC2CCCCC2)N(C(C)C)C2CCCC2)cc1`, the inhibition at 1 µM in [1] was -86%. The inhibition at 10 µM in [2] is 99%. Besides, in [3], the inhibition at 5 µM stood at 26%.
With `COc1ccc(S(=O)(=O)/N=C(\CC2CCCCC2)N(C(C)C)C2CCCCCCC2)cc1`, the inhibition at 1 µM in data set [1] stood at 5%. Besides, the inhibition at 10 µM in data set [2] was determined as 100%. Besides, the inhibition at 5 µM in data set [3] came to 88%. Also, the Activity result in data set [12] is “Toxic”.
Regarding `CC(C)S(=O)(=O)/N=C(\CC1CCCCC1)N1[C@H](C)CCC[C@@H]1C`, the inhibition at 1 µM in data set [1] came to 1.6%. For the same compound, the inhibition at 10 µM in data set [2] amounted to 12.6%.
The like results for `Cc1ccc(S(=O)(=O)/N=C(\C=C2CCCCC2)N2[C@H](C)CCC[C@@H]2C)cc1` were, in that order, 25.5% and 23.3%.
The corresponding values for `C[C@@H]1CCC[C@H](C)N1/C(CC1CCCCC1)=N/S(=O)(=O)C(F)(F)F` are -1.1% and 96.1%.
The like results for `C[C@@H]1CCC[C@H](C)N1/C(CC1CCCCC1)=N/S(=O)(=O)c1ccccn1` were, in that order, -20.2% and 44.9%.
Regarding `Cc1ccc(S(=O)(=O)/N=C(\CC2CCCCC2)N2CCCC3CCCCC32)cc1` (centres undefined), in data set [1], the inhibition at 1 µM was determined as 33.1%. Also, the inhibition at 10 µM in [2] is 78.9%.
Consider `COc1ccc(S(=O)(=O)/N=C(\CC2CCCCC2)N(C(C)C)C2CCOCC2)cc1`, for which, in [1], the inhibition at 1 µM was -14%. In addition, the inhibition at 10 µM in [2] was 39%. Besides, in [3], the inhibition at 5 µM was determined as 28%.
The corresponding values for `COc1ccc(S(=O)(=O)/N=C(\CC2CCCCC2)N(C(C)C)C2CCCCCC2)cc1` are -6%, 99% and 74%.
Regarding `Cc1ccc(S(=O)(=O)/N=C2\CCCCN2C(C)C)cc1`, the inhibition at 1 µM in data set [1] came to 27.9%. In addition, the inhibition at 10 µM in data set [2] turned out to be 6.1%.

A word on the inhibition: it is the change of the read-out against control, counted positive when it falls.
